Ecoli rRNA inh: inhibits bacterial ribosomal RNA function over humanized ribosomes; E. coli WT GFP vs humanized-ribosome RFP mutants, fluorescence, 24 h; hits give low values; DMSO median 0, no signal -100; GFP signal change (wild-type ribosome), % (concentration not given with the values); actives 1.6% (n = 350,000); AID 720706;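 active = significant combined selectivity score with lowered wild-type GFP, culture density cut under 30%, mutant RFP and density less affected; inactive = any of these conditions unmet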
AF4-AF9 inh: MLL-AF4/AF9 protein interaction inhibition. P42568. AlphaScreen, biotin-AF4 peptide binding to FLAG-AF9. inhibition, % at 10 µM. actives 0.47% (n = 350,000). AID 651704;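 active = every replicate reaching a set inhibition limit, whatever the replicate mean, cut at about 25% in these data; inconclusive = mean inhibition reaches that limit but some replicates miss it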;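 note: 0% = plate neutral control median and 100% = total signal loss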
E-sel inducer: induces E-selectin expression in human endothelial cells; actives 0.37% (n = 260,000); HUVEC E-selectin immunofluorescence imaging; normalized: neutral wells 0, TNF-alpha wells 100; AID 686992; activation, % at 7.58 µM;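 active = mean E-selectin-positive cell signal at least 10% of the positive control, reached in at least 60% of replicates, without over 20% cell loss; inconclusive = no rule given, readout overlaps actives, possibly toxicity-flagged; inactive = the rest, including those meeting only one limit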
Target sequence (P16581 whole entry, looked up): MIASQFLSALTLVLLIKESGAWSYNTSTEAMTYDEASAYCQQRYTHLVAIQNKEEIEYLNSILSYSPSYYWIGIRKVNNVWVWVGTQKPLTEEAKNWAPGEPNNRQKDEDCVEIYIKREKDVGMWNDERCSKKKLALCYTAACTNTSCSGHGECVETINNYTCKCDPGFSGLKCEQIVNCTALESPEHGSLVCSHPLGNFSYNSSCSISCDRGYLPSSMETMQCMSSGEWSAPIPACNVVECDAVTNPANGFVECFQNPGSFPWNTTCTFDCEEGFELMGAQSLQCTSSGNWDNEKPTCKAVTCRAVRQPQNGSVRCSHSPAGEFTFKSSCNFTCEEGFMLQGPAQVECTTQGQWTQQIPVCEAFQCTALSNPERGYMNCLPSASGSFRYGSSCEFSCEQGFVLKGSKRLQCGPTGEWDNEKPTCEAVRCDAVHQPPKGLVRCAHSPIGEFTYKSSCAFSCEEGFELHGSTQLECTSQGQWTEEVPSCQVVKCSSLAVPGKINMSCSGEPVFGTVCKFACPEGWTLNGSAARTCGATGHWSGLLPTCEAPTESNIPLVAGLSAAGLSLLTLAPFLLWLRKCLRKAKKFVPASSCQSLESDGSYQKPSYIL
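Read-out: % PE-positive cells | Test system: HUVEC | Doses: One compound dose added by pin transfer | Buffer or medium: EGM-2 over gelatin coat | Signal: Immunofluorescence imaging | Benchmarks: TNF-alpha, DMSO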
RAD54 branch: inhibitors of human RAD54 branch migration; Q92698; RAD54 Holliday junction branch migration, FAM/BHQ fluorescence; inhibition, % at 10.4 µM; actives 0.14% (n = 360,000); AID 602329;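 active = mean normalized replicate activity at least 40 and at least half of replicates scoring 40 or more; inconclusive = only one of the two criteria met; inactive = mean below 40 and under half of replicates reaching 40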;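 note: 0% = median of neutral control wells and 100% = median of positive control wells; inhibitors cause a drop in the FAM fluorescence signal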
INS-1E GSIS act: GLuc luminescence reporter in INS-1E cells, primary screen for activators of glucose-dependent secretion of insulin; INS-1E GLuc reporter insulin secretion, 2-3 h; activation, % at 16.6 µM; actives 0.61% (n = 370,000);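 active = lowest replicate activation of at least 40%, so every replicate reaches that level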;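 note: 0% = median of neutral control wells and 100% = median of IBMX positive control wells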
RAD52 inh: inhibitors of human RAD52 DNA annealing | recombinant RAD52 DNA annealing, FRET fluorescence | inhibition, % at 18.7 µM | actives 0.46% (n = 360,000) | AID 651710;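 active = every replicate showing at least 50% inhibition; inconclusive = mean inhibition at least 50% but not in every replicate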
DNA binder FP: counter-screen for RAD52 inhibitors: DNA binding compounds | AC50, µM | AID 652128 | actives 8% (n = 1,000) | shares compounds with RAD52 inh | Salmon sperm DNA/acridine orange FP displacement;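 active = fitted half-maximal concentration for signal loss at or below twice the highest dose tested, in every separate run, actives reach about 64 µM in these data; inconclusive = runs disagree, or flat partial signal loss, or poor fit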
An asterisk follows results filed as active; i = inactive; ? = inconclusive; . = no result shown; ! = a repeat was not active. The list is not random: actives were taken first. Their share in the collection is about 2.6%.

SMILES | Ecoli rRNA inh | AF4-AF9 inh | E-sel inducer | RAD54 branch | INS-1E GSIS act | RAD52 inh | DNA binder FP
COc1ccc(C2=Nn3c(nnc3-c3ccccc3)SC2)cc1OC | 9.6 | . | . | -6.4 | 10.7 | 4.0 | .
COC(=O)[C@H](Cc1ccccc1)NC(=O)N1CCCCCC1 | 3.3 | 1.1 | . | -19.0 | -3.6 | -6.6 | .
C=CCOc1ccc(CN(C)Cc2nc3cc(C(F)(F)F)ccc3c(=O)[nH]2)cc1 | -46.6 | -11.6 | -0.1 | . | -23.6 | -1.8 | .
Cc1cccc(OCC(=O)Nc2ccc3c(c2)nc(CN2CCCCC2)n3C)c1 | -0.2 | -8.9 | . | . | -14.7 | 66.7* | i
COc1ccccc1N(CC(=O)NCCSc1ccccc1)S(C)(=O)=O | . | . | . | -3.2 | . | . | .
O=C(CCN1CCCCC1)N[C@H]1CC[C@@H](CCNS(=O)(=O)c2ccc(F)cc2)O[C@H]1CO | 5.7 | 1.9 | 1.0 | -3.4 | 21.1 | 7.3 | .
Cc1nc2cc(Oc3nc(NCCN(C)C)nc4ccsc34)ccc2s1 | 7.0 | 10.5 | 0.3 | 22.6 | 5.4 | 78.0* | i
CC(C)C#Cc1cnc2c(c1)C(=O)N([C@H](C)CO)C[C@@H](C)[C@@H](CN(C)C(=O)Nc1ccc(F)cc1)O2 | 1.0 | 2.5 | 0.1 | -8.4 | -9.8 | 0.4 | .
Cc1nc2nc(-c3ccc(F)cc3)cn2nc1C | 6.4 | -2.7 | 0.5 | . | 24.2 | -77.1 | .
CCN1CCc2nc(N)sc2C1 | 5.2 | -4.8 | 7.5 | . | 2.8 | 68.9* | i
O=C(Nc1cc(S(=O)(=O)N2CCOCC2)ccc1N1CCOCC1)c1ccccc1[N+](=O)[O-] | 6.0 | 1.6 | . | 3.0 | 27.2 | -8.7 | .
C/C(=N\NC(=O)c1nnn(-c2nonc2N)c1CN1CCC(C)CC1)c1ccc(Br)cc1 | 0.7 | 2.4 | 3.7 | 0.1 | 0.6 | 72.0* | i
C[C@@H]1CN([C@@H](C)CO)C(=O)c2cccc(NC(=O)Nc3ccc4c(c3)OCO4)c2O[C@@H]1CN(C)Cc1ccc(Oc2ccccc2)cc1 | -1.7 | 14.3 | 0.3 | -0.4 | -20.2 | 52.7 | i
Clc1ccc2[nH]c3c(c2c1)CNCC3 | 13.4 | -4.7 | 0.4 | 10.9 | 1.1 | 65.0* | i
CCC(=O)N1CC[C@@H]2[C@@H](CO)Nc3ccc(-c4ccccc4)cc3[C@@H]21 | 1.2 | 4.7 | 0.0 | -5.0 | 4.2 | . | .
O=C1/C(=C/c2cccc(Cl)c2)CSc2sccc21 | -14.4 | -4.1 | 1.3 | . | 19.9 | -7.8 | .
COc1ccccc1C#Cc1ccc([C@@H]2[C@@H](CO)N(C(=O)C3CCCC3)[C@H]2C#N)cc1 | 1.4 | -0.2 | -0.2 | . | -5.4 | -304.4 | .
OC[C@@H]1CN(Cc2ccc3c(c2)OCO3)C[C@H](n2cnc3c(N4CCCC4)ncnc32)O1 | -6.7 | -2.8 | -0.4 | 4.1 | -1.7 | 86.0* | i
COc1ccc2c3c([nH]c2c1)[C@H](CO)N(C(=O)C1CC1)CC31CN(S(C)(=O)=O)C1 | 2.8 | -0.4 | 0.1 | . | 17.6 | -15.5 | .
COc1cccc(CNCCSc2nnnn2C)c1OC | 11.6 | -0.7 | . | -11.1 | 1.7 | 103.4* | i
CN(C)CCCNc1ccc(-c2n[nH]c(=O)c3ccccc23)cc1[N+](=O)[O-] | . | 10.0 | 0.0 | 27.7 | . | 66.4* | i
CCCNC(=O)N1CC2(CCN(C(C)=O)CC2)c2c(n(C)c3cc(OC)ccc23)[C@@H]1CO | 2.8 | 2.7 | 0.4 | . | 4.4 | 2.4 | .
Cc1sc2cc3c(c(C(=O)c4ccccc4)[n+]2c1C)-c1cccc2cccc-3c12 | -51.1 | 25.4* | . | . | -50.5 | 102.8* | 61.1µM*
CCN1CCN(Cc2ccc(C(=O)Nc3ccc(C)c(NCc4cnc(NC(=O)OC)cn4)c3)cc2C(F)(F)F)CC1 | -16.8*! | 19.5 | -0.1 | -9.2 | -4.9 | 96.5*! | i

Compound activity deposited in PubChem BioAssay by Broad Institute.
